Values joined by “and” are separate entries in the source; they are usually repeats but may differ in a detail not shown here. Equal values may be shown once. Where no end group is shown, it is not given here.
What was measured:
[1] = Ca^2+ association constants of chromophoric chelators; assay type: binding; conditions: 20 °C, 20 mM Tris-HCl pH 6.8, 100 mM NaCl
[2] = biological target: Lethocerus troponin C, F1 isoform (Lethocerus); assay: other fluorescence titration
[3] = biological target: T1, F1 TnC (Lethocerus indicus, UniProt Q868D4); assay: TnH peptide binding to F1 TnC by competition with melittin; conditions: 20 °C, 20 mM Tris-HCl pH 6.8, 100 mM NaCl
T1 sequence (Q868D4 1-158): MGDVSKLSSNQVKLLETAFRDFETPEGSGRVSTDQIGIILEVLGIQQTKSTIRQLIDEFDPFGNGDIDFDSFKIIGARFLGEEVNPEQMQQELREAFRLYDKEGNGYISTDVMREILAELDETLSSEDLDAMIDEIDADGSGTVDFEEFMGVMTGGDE
How it was run: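 Competition assay: mixtures of melittin and F1 TnC were titrated with synthetic test peptides (TnH fragments; >95% HPLC, sequences MALDI-verified). Displacement was followed by melittin Trp fluorescence (excitation 280 nm, emission 290–400 nm). Conditions were 20 °C, 20 mM Tris-HCl pH 6.8, 100 mM NaCl, with 1 mM Ca2+, 5 mM Mg2+, or both.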

[4] = biological target: T2, F2 TnC (Lethocerus indicus, UniProt Q868D3); assay: TnH peptide binding to F2 TnC by competition with melittin; conditions: 20 °C, 20 mM Tris-HCl pH 6.8, 100 mM NaCl
T2 sequence (Q868D3 1-158): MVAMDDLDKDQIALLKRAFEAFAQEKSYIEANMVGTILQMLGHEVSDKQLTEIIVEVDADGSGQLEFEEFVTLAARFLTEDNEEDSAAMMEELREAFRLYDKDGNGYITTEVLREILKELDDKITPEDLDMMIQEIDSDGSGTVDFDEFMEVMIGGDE
How it was run: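 Recombinant F2 TnC was expressed in E. coli BL21(DE3), purified on Ni-NTA, His-tag cleaved with TEV, then purified by gel filtration. Melittin (0.33 μM) plus F2 TnC (1.4 μM with 1 mM Ca2+) was titrated with synthetic test peptides (TnH fragments). Binding was read by melittin Trp fluorescence (excitation 280 nm, emission 290–400 nm) at 20 °C, pH 6.8 Tris/100 mM NaCl; Mg2+ was 5 mM.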

[5] = biological target: T1, F1 TnC; conditions: C lobe of F1 TnC, essentially Ca^2+ independent; cited from earlier work
[6] = biological target: Lethocerus troponin C, F2 isoform (Lethocerus); assay: other fluorescence titration
[7] = 1 mM Ca^2+ and 5 mM Mg^2+, competition with melittin
[8] = 5 mM Mg^2+, competition with melittin

O=C(O)CN(CC(=O)O)c1ccccc1OCCOc1cc([N+](=O)[O-])ccc1N(CC(=O)O)CC(=O)O [5-nitro BAPTA]
Equilibrium association constant for Ca^2+ (KCa) [1]: (4.1 ± 0.3) × 10^4 M^−1

TnH(126−159) peptide of Lethocerus troponin H
Kd [2]: 12200 nM and 3700 nM and 9100 nM

YDLNSQVNDLRGKFVKPTLKKVSKYENKFAKLQKK [TnH(126−159)]
Kd ([3]; 1 mM Ca^2+): 3700 ± 1100 nM | Kd ([3]; 5 mM Mg^2+): 9100 ± 3200 nM | Kd ([3]; metal: none (0.2 mM EGTA)): 12200 ± 3400 nM | Kd [4, 7]: 3500 ± 800 nM | Kd ([4]; 1 mM Ca^2+, competition with melittin 0.33 μM, F2 TnC 1.4 μM): 3100 ± 800 nM | Kd [4, 8]: 13500 ± 3500 nM | Equilibrium dissociation constant range for F1 TnC [5]: in the micromolar range

O=C(O)CN(CC(=O)O)c1ccc(Br)cc1OCCOc1cc(Br)ccc1N(CC(=O)O)CC(=O)O [5,5′-dibromo BAPTA]
Equilibrium association constant for Ca^2+ (KCa) [1]: (6.3 ± 0.5) × 10^5 M^−1

TnH(30−61) peptide of Lethocerus troponin H
Kd [2]: 1.3 nM and 1.9 nM and 2.2 nM

YKAKKAKKGFMTPERKKKLRLLLRKKAAEELKK [TnH(30−61)]
Kd ([3]; 1 mM Ca^2+ and 5 mM Mg^2+): 1.3 ± 0.4 nM | Kd ([3]; 1 mM Ca^2+): 0.9 ± 0.2 nM | Kd ([3]; 5 mM Mg^2+): 2.2 ± 0.4 nM | Kd ([3]; metal: none (0.2 mM EGTA)): 1.9 ± 0.6 nM | Kd ([4]; 1 mM Ca^2+ (holo), competition with melittin 0.33 μM, F2 TnC 1.4 μM): 7.8 ± 0.15 nM | Kd [4, 7]: 6.7 ± 0.9 nM | Kd [4, 8]: 38.5 ± 5.2 nM | Equilibrium dissociation constant range for F1 TnC [5]: in the nanomolar range

Melittin from honey bee venom (from UniProt P01501 44-70) (peptide)
Kd [2]: 41 nM and 8.3 nM and 32 nM | Kd [6]: 840 nM and 190 nM and 770 nM

Reference: paper PMC3057471 (Biochemistry, 2011)
